# Calls of active or inactive are those of the source. The calls are words filed in the database; no cut-off is given here.
# Experiments:
# Candida albicans [1] = assay: Antifungal activity against wild type Candida albicans SC5314 assessed as inhibition of fungal growth; type: functional
# Escherichia coli [2] = assay: Antibacterial activity against wild type Escherichia coli BW25113 assessed as inhibition of bacterial growth; type: functional
# Escherichia coli [3] = assay: Antibacterial activity against Escherichia coli JW55031 harboring tolC mutant assessed as inhibition of bacterial growth; type: functional
# Staphylococcus aureus = assay: Antibacterial activity against Methicillin-resistant Staphylococcus aureus USA300 assessed as inhibition of bacterial growth; type: functional
# Clostridioides difficile = assay: Antibacterial activity against Clostridium difficile ATCC BAA1870 assessed as inhibition of bacterial growth; type: functional
# Cryptococcus neoformans [4] = assay: Antifungal activity against Cryptococcus neoformans NR 41298 assessed as inhibition of fungal growth incubated for 48 hrs by broth microdilution method; type: functional
# How it was run: (§1)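 Clinical isolate; CLSI broth microdilution over a range of concentrations (media listed: RPMI 1640, MOPS, YPD). MIC read as lowest concentration inhibiting growth by 50% after 48 h incubation at 35 °C.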
# Cryptococcus neoformans [5] = assay: Antifungal activity against Cryptococcus neoformans NR 41300 assessed as inhibition of fungal growth incubated for 48 hrs by broth microdilution method; type: functional; how it was run: as §1
# Cryptococcus neoformans [6] = assay: Antifungal activity against Cryptococcus neoformans NR 48771 assessed as inhibition of fungal growth incubated for 48 hrs by broth microdilution method; type: functional; how it was run: as §1
# Candida parapsilosis [7] = assay: Antifungal activity against Candida parapsilosis ATCC 22019 assessed as inhibition of fungal growth incubated for 24 hrs by broth microdilution method; type: functional; settings: Lodderomyces parapsilosis
# How it was run: (§2)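 Clinical isolate; CLSI broth microdilution over a range of concentrations (media listed: RPMI 1640, MOPS, YPD). MIC taken as lowest concentration giving 50% growth inhibition after 24 h at 35 °C.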
# [8] = Antibacterial activity against Lactobacillus casei HM334 assessed as inhibition of bacterial growth; type: toxicity; settings: lacticaseibacillus casei
# Cryptococcus neoformans [9] = assay: Antifungal activity against Cryptococcus neoformans NR 48773 assessed as inhibition of fungal growth incubated for 48 hrs by broth microdilution method; type: functional; how it was run: as §1
# Vero = assay: Cytotoxicity against African green monkey Vero cells assessed as inhibition of cell viability at 16 ug/ml incubated for 2 hrs by MTS assay; type: toxicity, cell-based; settings: chlorocebus sabaeus, dose 16 µg/ml
# Lactobacillus gasseri = assay: Antibacterial activity against Lactobacillus gasseri HM400 assessed as inhibition of bacterial growth; type: toxicity, organism-based
# [Candida] auris [10] = Antifungal activity against Candida auris 383 assessed as inhibition of fungal growth incubated for 24 hrs by broth microdilution method; type: functional; settings: Candidozyma auris; how it was run: as §2
# Nakaseomyces glabratus [11] = assay: Antifungal activity against Candida glabrata ATCC MYA2950 assessed as inhibition of fungal growth incubated for 24 hrs by broth microdilution method; type: functional; how it was run: as §2
# Cryptococcus neoformans [12] = assay: Antifungal activity against Cryptococcus neoformans NR 48770 assessed as inhibition of fungal growth incubated for 48 hrs by broth microdilution method; type: functional; how it was run: as §1
# Nakaseomyces glabratus [13] = assay: Antifungal activity against Candida glabrata ATCC 66032 assessed as inhibition of fungal growth incubated for 24 hrs by broth microdilution method; type: functional; how it was run: as §2
# [14] = Antibacterial activity against Lactobacillus crispatus HM370 assessed as inhibition of bacterial growth; type: toxicity
# Cryptococcus neoformans [15] = assay: Antifungal activity against Cryptococcus neoformans NR 48767 assessed as inhibition of fungal growth incubated for 48 hrs by broth microdilution method; type: functional; how it was run: as §1
# Cryptococcus neoformans [16] = assay: Antifungal activity against Cryptococcus neoformans NR 41299 assessed as inhibition of fungal growth incubated for 48 hrs by broth microdilution method; type: functional; how it was run: as §1
# Pichia kudriavzevii [17] = assay: Antifungal activity against Candida krusei CAB 396420 assessed as inhibition of fungal growth incubated for 24 hrs by broth microdilution method; type: functional
# How it was run: (§3)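 Broth microdilution per CLSI guidelines against clinical isolates, incubated at 35 °C for 24 h (Candida, Aspergillus) or 48 h (Cryptococcus). MIC was the lowest concentration giving 50% growth inhibition.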
# Pichia kudriavzevii [18] = assay: Antifungal activity against Candida krusei ATCC 34135 assessed as inhibition of fungal growth incubated for 24 hrs by broth microdilution method; type: functional; how it was run: as §3
# [19] = Antifungal activity against Cryptococcus gattii NR 43210 assessed as inhibition of fungal growth incubated for 48 hrs by broth microdilution method; type: functional, Cryptococcus gattii VGI; how it was run: as §3
# Candida albicans [20] = assay: Antifungal activity against Candida albicans NR 29448 assessed as inhibition of fungal growth incubated for 24 hrs by broth microdilution method; type: functional; how it was run: as §2
# [21] = Antifungal activity against Cryptococcus gattii NR 43216 assessed as inhibition of fungal growth incubated for 48 hrs by broth microdilution method; type: functional, Cryptococcus gattii VGI; how it was run: as §3
# [22] = Cytotoxicity against African green monkey Vero cells assessed as inhibition of cell viability incubated for 2 hrs by MTS assay; type: toxicity, cell-based; settings: chlorocebus sabaeus
# How it was run: (§4)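 Vero cells were grown in MEM with 10% FBS, 1 mM sodium pyruvate and penicillin–streptomycin, then exposed to compounds for 2 h at 37 °C, 5% CO2, in triplicate. MTS was added for 3 h and OD490 read. Viability was expressed as % of DMSO-matched controls (mean ± SD).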
# [23] = Cytotoxicity against African green monkey Vero cells assessed as cell viability at 8 ug/ml incubated for 2 hrs by MTS assay; type: toxicity, cell-based; settings: chlorocebus sabaeus, at 8 µg/mL, read-out: Activity; how it was run: as §4
# Candida parapsilosis [24] = assay: Antifungal activity against Candida parapsilosis CAB 502638 assessed as inhibition of fungal growth incubated for 24 hrs by broth microdilution method; type: functional; settings: Lodderomyces parapsilosis; how it was run: as §3
# Candida albicans [25] = assay: Antifungal activity against Candida albicans ATCC 10231 assessed as inhibition of fungal growth incubated for 24 hrs by broth microdilution method; type: functional; how it was run: as §3
# [26] = Antifungal activity against Cryptococcus gattii NR 43214 assessed as inhibition of fungal growth incubated for 48 hrs by broth microdilution method; type: functional, Cryptococcus gattii VGI; how it was run: as §3
# [27] = Antifungal activity against Cryptococcus gattii NR 43213 assessed as inhibition of fungal growth incubated for 48 hrs by broth microdilution method; type: functional, Cryptococcus gattii VGI; how it was run: as §3
# [Candida] auris [28] = Antifungal activity against Candida auris 382 assessed as inhibition of fungal growth incubated for 24 hrs by broth microdilution method; type: functional; settings: Candidozyma auris; how it was run: as §2
# [29] = Antifungal activity against Cryptococcus gattii NR 43209 assessed as inhibition of fungal growth incubated for 48 hrs by broth microdilution method; type: functional, Cryptococcus gattii VGI; how it was run: as §3
# [Candida] auris [30] = Antifungal activity against Candida auris 381 assessed as inhibition of fungal growth incubated for 24 hrs by broth microdilution method; type: functional; settings: Candidozyma auris; how it was run: as §2
# Cryptococcus neoformans [31] = assay: Antibiofilm activity against Cryptococcus neoformans NR 41300 assessed as inhibition of biofilm formation at 0.5xMIC measured after 48 hrs by crystal violet staining based analysis; type: functional
# How it was run: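 Overnight C. neoformans was washed twice in PBS and adjusted to 105 cells per mL in RPMI. Cells were exposed to compound at 0.5 × MIC for 48 h at 35 °C. Biofilm was rinsed, dried, stained with 0.1% crystal violet, and the dye extracted with glacial acetic acid; OD595 readout.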
# Cryptococcus neoformans [32] = assay: Anti-cryptococcal activity against Cryptococcus neoformans NR 41300 infected in mouse J774 cells assessed as log reduction of intracellular fungal colony forming unit at 4 ug/ml measured after 24 hrs; type: functional; settings: dose 4 µg/ml
# How it was run: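 C. neoformans NR-41300 was grown 48 h in YPD, washed, and used to infect J774 macrophages at MOI ~100:1 for 1 h, followed by PBS washes. Compounds at 4 μg mL−1 (triplicate) were applied for 22 h at 37 °C, 5% CO2. Extracellular yeast were killed with amphotericin B 1 μg mL−1 for 1 h. Cells were lysed in 0.1% Triton X-100 and plated on YPD agar for 48 h at 37 °C; readout log10 CFU mL−1.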
# Aspergillus fumigatus [33] = assay: Antifungal activity against Aspergillus fumigatus NR 35304 assessed as inhibition of fungal growth incubated for 24 hrs by broth microdilution method; type: functional; how it was run: as §3
# Aspergillus fumigatus [34] = assay: Antifungal activity against Aspergillus fumigatus NR 35303 assessed as inhibition of fungal growth incubated for 24 hrs by broth microdilution method; type: functional; how it was run: as §3
# [35] = Apparent permeability of the compound measured after 4 hrs by PAMPA assay; type: ADME
# How it was run: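 PAMPA: compound was placed in pH 6.5 donor buffer across a lipid-pretreated PVDF filter from pH 7.4 acceptor buffer, and incubated 4 h at ambient temperature. Donor and acceptor amounts at start and end were measured by UV absorbance to give apparent permeability.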
compound,measurement,setting,value
Cc1nc(-c2ccc3ccccc3c2)sc1-c1nnc(NCCN)o1,MIC,Candida albicans [1],32 mg/L
same,MIC,Escherichia coli [2],> 64 mg/L
same,MIC,Escherichia coli [3],64 mg/L
same,MIC,Staphylococcus aureus,32 mg/L
same,MIC,Clostridioides difficile,64 mg/L
Cc1nc(-c2ccc3ccccc3c2)sc1-c1nnc(N2CC[C@@H](N(C)C)C2)o1,MIC,Candida albicans [1],32 mg/L
same,MIC,Escherichia coli [2],> 64 mg/L
same,MIC,Escherichia coli [3],32 mg/L
same,MIC,Staphylococcus aureus,4 mg/L
same,MIC,Clostridioides difficile,16 mg/L
CCNc1nnc(-c2sc(-c3ccc4ccccc4c3)nc2C)o1,MIC,Candida albicans [1],> 64 mg/L
same,MIC,Escherichia coli [2],> 64 mg/L
same,MIC,Escherichia coli [3],64 mg/L
same,MIC,Staphylococcus aureus,64 mg/L
same,MIC,Clostridioides difficile,64 mg/L
C[C@@H]1[C@H](O)[C@@H](C)/C=C/C=C/C=C/C=C/C=C/C=C/C=C/[C@H](O[C@@H]2O[C@H](C)[C@@H](O)[C@H](N)[C@@H]2O)C[C@@H]2O[C@](O)(C[C@@H](O)C[C@@H](O)[C@H](O)CC[C@@H](O)C[C@@H](O)CC(=O)O[C@H]1C)C[C@H](O)[C@H]2C(=O)O [AMPHOTERICIN B],MIC,Cryptococcus neoformans [4],1 mg/L
same,MIC,Cryptococcus neoformans [5],1 mg/L
same,MIC,Cryptococcus neoformans [6],1 mg/L
same,MIC,Candida parapsilosis [7],0.5 mg/L
same,MIC,[8],> 128 mg/L
same,MIC,Cryptococcus neoformans [9],1 mg/L
same,MIC,Candida albicans [1],1 mg/L
same,Activity,Vero,Toxic
same,MIC,Lactobacillus gasseri,> 128 mg/L
same,MIC,[Candida] auris [10],1 mg/L
same,MIC,Nakaseomyces glabratus [11],1 mg/L
same,MIC,Cryptococcus neoformans [12],1 mg/L
same,MIC,Nakaseomyces glabratus [13],2 mg/L
same,MIC,[14],> 128 mg/L
same,MIC,Cryptococcus neoformans [15],1 mg/L
same,MIC,Cryptococcus neoformans [16],1 mg/L
same,MIC,Pichia kudriavzevii [17],2 mg/L
same,MIC,Pichia kudriavzevii [18],2 mg/L
same,MIC,[19],1 mg/L
same,MIC,Candida albicans [20],1 mg/L
same,MIC,[21],1 mg/L
same,CC50 at 2 h,[22],~8 mg/L
same,"viability at 2 h, 8 ug/ml",[23],58%
same,MIC,Candida parapsilosis [24],0.5 mg/L
same,MIC,Candida albicans [25],1 mg/L
same,MIC,[26],1 mg/L
same,MIC,[27],1 mg/L
same,MIC,[Candida] auris [28],1 mg/L
same,MIC,[29],1 mg/L
same,MIC,[Candida] auris [30],0.5 mg/L
OC(Cn1cncn1)(Cn1cncn1)c1ccc(F)cc1F [FLUCONAZOLE],MIC,Cryptococcus neoformans [4],2 mg/L
same,MIC,Cryptococcus neoformans [5],1 mg/L
same,MIC,Cryptococcus neoformans [6],2 mg/L
same,MIC,Candida parapsilosis [7],1 mg/L
same,MIC,[8],> 128 mg/L
same,MIC,Cryptococcus neoformans [9],2 mg/L
same,MIC,Candida albicans [1],0.5 mg/L
same,MIC,Lactobacillus gasseri,> 128 mg/L
same,MIC,[Candida] auris [10],64 mg/L
same,MIC,Nakaseomyces glabratus [11],16 mg/L
same,MIC,Cryptococcus neoformans [12],2 mg/L
same,MIC,Nakaseomyces glabratus [13],8 mg/L
same,MIC,[14],> 128 mg/L
same,MIC,Cryptococcus neoformans [15],1 mg/L
same,MIC,Cryptococcus neoformans [16],1 mg/L
same,MIC,Pichia kudriavzevii [17],16 mg/L
same,MIC,Pichia kudriavzevii [18],16 mg/L
same,MIC,[19],4 mg/L
same,Activity,Cryptococcus neoformans [31],Active
same,MIC,Candida albicans [20],> 128 mg/L
same,MIC,[21],2 mg/L
same,MIC,Candida parapsilosis [24],0.5 mg/L
same,MIC,Candida albicans [25],1 mg/L
same,Activity,Cryptococcus neoformans [32],0.25 log10CFU/ml
same,MIC,[26],1 mg/L
same,MIC,[27],2 mg/L
same,MIC,[Candida] auris [28],64 mg/L
same,MIC,[29],4 mg/L
same,MIC,[Candida] auris [30],2 mg/L
CCC(C)n1ncn(-c2ccc(N3CCN(c4ccc(OCC5COC(Cn6cncn6)(c6ccc(Cl)cc6Cl)O5)cc4)CC3)cc2)c1=O (centres undefined) [ITRACONAZOLE],MIC,Aspergillus fumigatus [33],1 mg/L
same,MIC,Aspergillus fumigatus [34],1 mg/L
CC(C(=O)O)c1cccc(C(=O)c2ccccc2)c1 (centres undefined) [KETOPROFEN],Papp at 4 h,[35],102 nm/s
CC(=O)NC[C@H]1CN(c2ccc(N3CCOCC3)c(F)c2)C(=O)O1 [LINEZOLID],MIC,Escherichia coli [2],> 64 mg/L
same,MIC,Escherichia coli [3],8 mg/L
same,MIC,Staphylococcus aureus,1 mg/L
same,MIC,Clostridioides difficile,1 mg/L
CC(C)NCC(O)COc1cccc2ccccc12 (centres undefined) [PROPRANOLOL],Papp at 4 h,[35],766 nm/s
GENTAMICIN,MIC,Escherichia coli [2],< 0.5 mg/L
same,MIC,Escherichia coli [3],< 0.5 mg/L
